We go through 17 compounds from ChEMBL document CHEMBL2406985, “Evaluation of (4-aminobutyloxy)quinolines as a novel class of antifungal agents” (2013).

SMILES strings stand for the structures. Values after ≈ are worked out from the molar mass of the structure shown.

What all share (assay type): functional
Assay [1] can be described thus: Antifungal activity against Rhodotorula bogoriensis MUCL 11796 at 0.1 mg/uL per disc after 24 hrs by disc diffusion test. Background: In agar diffusion tests the substance spreads into inoculated agar from a disc or well.
In assay [2] the test system is Aspergillus flavus. In words: Antifungal activity against Aspergillus flavus ATCC 44310 at 0.1 mg/uL per disc after 48 hrs by disc diffusion test.
In assay [3] the test system is Fusarium solani. In words: Antifungal activity against Fusarium solani CBS 230.34 at 0.1 mg/uL per disc after 48 hrs by disc diffusion test.
In assay [4] the test system is Candida albicans. The assay is described as follows: Antifungal activity against Candida albicans IHEM 374 at 0.1 mg/uL per disc after 24 hrs by disc diffusion test.
For assay [5], the system named is Candida albicans. In words: Antifungal activity against Candida albicans IHEM 374 after 24 hrs by microdilution method. The following applies: IHEM 374, 24 h. The procedure, abridged:
(§1)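 Broth microdilution used stock inocula in saline at 0.5 McFarland. A log2 dilution series (0–500 mg/L) was made in double-concentration RPMI-1640 with glutamine and a pH indicator, without bicarbonate. Plates were incubated at 37 °C without agitation: C. albicans and R. bogoriensis 24 h, A. flavus 48 h, F. solani 72 h. Absorbance was read at 530 nm to give the MIC.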

In assay [6] the test system is Aspergillus flavus. In words: Antifungal activity against Aspergillus flavus ATCC 44310 after 48 to 72 hrs by microdilution method. A digest of the protocol: as §1
The nature of assay [7]: Antifungal activity against Rhodotorula bogoriensis MUCL 11796 after 24 hrs by microdilution method. The procedure, abridged:
as §1
A general note: Dilution methods test growth across graded concentrations, often in twofold steps.

The test system of assay [8] is Fusarium solani. The assay is described as follows: Antifungal activity against Fusarium solani CBS 230.34 after 48 to 72 hrs by microdilution method. A digest of the protocol:
as §1

On to `Clc1ccc(CNCCCCOc2ccc3ncccc3c2)cc1`, for which the inhibition zone (IZ) in assay [1] turned out to be 0 mm. For the same compound, the “diameter of the inhibition zone (DIZ)” value in the assay with Aspergillus flavus [2], with Fusarium solani [3] and with Candida albicans [4] was 0 mm each time.

As for `CCN(CC)CCC(C)COc1c(Cl)cc(Cl)c2cccnc12` (centres undefined), the minimum inhibitory concentration (MIC) against Candida albicans [5] came out at 0.5 µg/mL (≈ 1.41 µM); in the assay on Aspergillus flavus [6] it was 0.5 µg/mL (≈ 1.41 µM); in assay [7], 0.25 µg/mL (≈ 0.704 µM). Also, in assay [1], the inhibition zone (IZ) is 32 mm. Also, the “diameter of the inhibition zone (DIZ)” value was 12 mm in the assay with Aspergillus flavus [2], 0 mm in the assay on Fusarium solani [3] and 10 mm in the assay on Candida albicans [4].

As for `CCN(CC)CCC(C)COc1c(Br)cc(Br)c2cccnc12` (centres undefined), the minimum inhibitory concentration (MIC) was found to be 0.25 µg/mL (≈ 0.563 µM) in the assay with Candida albicans [5], 2 µg/mL (≈ 4.5 µM) in the assay with Aspergillus flavus [6] and 0.5 µg/mL (≈ 1.13 µM) in assay [7]. In addition, in assay [1], the inhibition zone (IZ) was 28 mm. The “diameter of the inhibition zone (DIZ)” value was determined as 7 mm in the assay on Aspergillus flavus [2], 0 mm in the assay on Fusarium solani [3] and 20 mm in the assay on Candida albicans [4].

Consider `CC(CCNCc1ccc(Cl)cc1)COc1cccc2ncccc12` (centres undefined), for which, in assay [1], the inhibition zone (IZ) came to 7 mm. For the same compound, the “diameter of the inhibition zone (DIZ)” value in the assay with Aspergillus flavus [2], in the assay on Fusarium solani [3] and in the assay on Candida albicans [4] was 0 mm throughout.

Turning to `CCN(CC)CCCCOc1ccc(Cl)c2cccnc12`, the inhibition zone (IZ) in assay [1] was 0 mm. For the same compound, the entries for the “diameter of the inhibition zone (DIZ)” value with Aspergillus flavus [2], in the assay with Fusarium solani [3] and in the assay with Candida albicans [4] were 0 mm, 0 mm and 12 mm, respectively.

With `CCN(CC)CCC(C)COc1cccc2cccnc12` (centres undefined), the inhibition zone (IZ) in assay [1] turned out to be 0 mm. Further, the “diameter of the inhibition zone (DIZ)” value with Aspergillus flavus [2], with Fusarium solani [3] and in the assay on Candida albicans [4] was 0 mm throughout.

As for `CCN(CC)CCC(C)COc1c(I)cc(Cl)c2cccnc12` (centres undefined), the figures for the MIC (against Candida albicans [5]; against Aspergillus flavus [6]; in assay [7]) were 4 µg/mL (≈ 8.95 µM), 4 µg/mL (≈ 8.95 µM) and 0.25 µg/mL (≈ 0.56 µM), respectively. In assay [1], this compound registered an inhibition zone (IZ) of 30 mm. Further, the “diameter of the inhibition zone (DIZ)” value with Aspergillus flavus [2] worked out at 10 mm; in the assay on Fusarium solani [3], 0 mm; in the assay with Candida albicans [4], 7 mm.

On to `CC(CCNCc1ccc(Cl)cc1)COc1cccc2cccnc12` (centres undefined), for which, in assay [1], the inhibition zone (IZ) is 15 mm. Further, the “diameter of the inhibition zone (DIZ)” value in the assay with Aspergillus flavus [2], with Fusarium solani [3] and with Candida albicans [4] was 0 mm throughout.

In the case of `CC(CCNCc1ccc(Cl)cc1)COc1c(I)cc(I)c2cccnc12` (centres undefined), the inhibition zone (IZ) in assay [1] amounted to 10 mm. The “diameter of the inhibition zone (DIZ)” value with Aspergillus flavus [2] is on record as 0 mm; with Fusarium solani [3], 0 mm; in the assay on Candida albicans [4] it was 7 mm.

In assay [1], `Clc1ccc(CNCCCCOc2ccc(Cl)c3cccnc23)cc1` showed an inhibition zone (IZ) of 30 mm. For the same compound, the entries for the “diameter of the inhibition zone (DIZ)” value with Aspergillus flavus [2], in the assay on Fusarium solani [3] and in the assay on Candida albicans [4] were 0 mm, 0 mm and 8 mm, respectively.

`CCN(CC)CCCCOc1ccc2ncccc2c1`: the inhibition zone (IZ) in assay [1] was found to be 0 mm. Besides, the “diameter of the inhibition zone (DIZ)” value with Aspergillus flavus [2], with Fusarium solani [3] and in the assay with Candida albicans [4] was 0 mm throughout.

`CCN(CC)CCCCOc1c(I)cc(Cl)c2cccnc12` gave an inhibition zone (IZ) in assay [1] of 14 mm. For the same compound, the “diameter of the inhibition zone (DIZ)” value is on record as 7 mm in the assay with Aspergillus flavus [2], 0 mm in the assay with Fusarium solani [3] and 0 mm in the assay on Candida albicans [4].

In turn, `Clc1ccc(CNCCCCOc2cccc3ncccc23)cc1` registered an inhibition zone (IZ) in assay [1] of 0 mm. Further, the “diameter of the inhibition zone (DIZ)” value with Aspergillus flavus [2], in the assay on Fusarium solani [3] and with Candida albicans [4] was 0 mm throughout.

As to `CCN(CC)CCC(C)COc1c(Cl)cc(Cl)c2ccc(C)nc12` (centres undefined), the minimal inhibitory concentration (MIC) amounted to 0.25 µg/mL (≈ 0.677 µM) in the assay with Candida albicans [5], 0.5 µg/mL (≈ 1.35 µM) with Aspergillus flavus [6], 0.12 µg/mL (≈ 0.325 µM) in assay [7] and 0.5 µg/mL (≈ 1.35 µM) against Fusarium solani [8]. This compound also registered an inhibition zone (IZ) in assay [1] of 30 mm. Further, the “diameter of the inhibition zone (DIZ)” value is given as 10 mm in the assay with Aspergillus flavus [2], 20 mm in the assay on Fusarium solani [3] and 20 mm with Candida albicans [4].

In turn, `CCN(CC)CCCCOc1cccc2cccnc12` returned an inhibition zone (IZ) in assay [1] of 0 mm. Besides, the “diameter of the inhibition zone (DIZ)” value in the assay on Aspergillus flavus [2], in the assay on Fusarium solani [3] and in the assay with Candida albicans [4] was 0 mm throughout.

For `CCN(CC)CCC(C)COc1c(I)cc(I)c2cccnc12` (centres undefined), the MIC was 0.5 µg/mL (≈ 0.929 µM) against Candida albicans [5], 4 µg/mL (≈ 7.43 µM) with Aspergillus flavus [6] and 0.5 µg/mL (≈ 0.929 µM) in assay [7]. The inhibition zone (IZ) in assay [1] was 26 mm. Further, the figures for the “diameter of the inhibition zone (DIZ)” value in the assay on Aspergillus flavus [2], with Fusarium solani [3] and in the assay on Candida albicans [4] were 7 mm, 0 mm and 12 mm, respectively.

Compound `CCN(CC)CCCCOc1cccc2ncccc12` displayed an inhibition zone (IZ) in assay [1] of 0 mm. Also, the “diameter of the inhibition zone (DIZ)” value in the assay on Aspergillus flavus [2], in the assay with Fusarium solani [3] and in the assay on Candida albicans [4] was 0 mm throughout.

For orientation: MIC means the smallest concentration in the dilution series that meets the test's criterion for growth inhibition. High values mean a less susceptible organism, low ones a more susceptible organism.
